ChEMBL document CHEMBL1148762, “Lysosome and HER3 (ErbB3) selective anticancer agent kahalalide F: semisynthetic modifications and antifungal lead-exploration studies” (J Med Chem, 2007)
Values after ≈ are worked out from the molar mass of the structure shown. Active and inactive are the calls of the source. The calls are words filed in the database; no cut-off is given here.

Legend:
Fusarium proliferatum [1] = assay: Fungistatic activity against Fusarium proliferatum at 30 uM after 72 hrs by microtiter plate assay; format: functional, organism-based
Summary of the method: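 Conidia come from 7-day potato dextrose agar cultures, filtered and set photometrically (625 nm) to 3 × 10^5 conidia/mL. They are exposed to compound at 30 µM in 96-well microdilution broth at 24 ± 1 °C under a 12 h photoperiod. After 72 h, 20 µL per well is subcultured on drug-free potato dextrose agar at 28 °C for 3 days. No regrowth is scored fungicidal; regrowth is scored fungistatic.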

Fusarium solani [2] = assay: Fungicidal activity against Fusarium solani at 30 uM after 72 hrs by microtiter assay; format: functional, organism-based
Summary of the method: (§1)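 After 72 h of microtiter broth exposure at 30 µM, 20 µL from each well was plated onto compound-free potato dextrose agar and incubated 3 days at 28 °C. No regrowth was scored fungicidal; regrowth was scored fungistatic.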

Fusarium oxysporum [3] = assay: Fungicidal activity against Fusarium oxysporum at 30 uM after 72 hrs by microtiter plate assay; format: functional, organism-based; summary of the method: as §1
SK-OV-3 = assay: Cytotoxicity against human SK-OV3 cells; format: functional
Summary of the method: (§2)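 NCI Developmental Therapeutics Program cell panel. GI50 is the concentration that reduces growth of treated cells to half that of untreated controls. TGI is the concentration that completely halts growth.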

ACHN = assay: Cytotoxicity against human ACHN cells; format: functional; summary of the method: as §2
PC-3 = assay: Cytotoxicity against human PC3 cells; format: functional; summary of the method: as §2
DU-145 = assay: Cytotoxicity against human DU145 cells; format: functional; summary of the method: as §2
T47D = assay: Cytotoxicity against human T47D cells; format: functional; summary of the method: as §2
Hs-578T = assay: Cytotoxicity against human HS578T cells; format: functional; summary of the method: as §2
Fusarium proliferatum [4] = assay: Antimicrobial activity against Fusarium proliferatum at 0.3 uM after 72 hrs by microtiter assay; format: functional
Summary of the method: (§3)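 96-well microdilution broth assay with conidia (3 × 10^5 conidia/mL, harvested from 7-day PDA cultures and filtered) against F. oxysporum, F. proliferatum and F. solani at 0.3, 3 and 30 µM. Plates were held at 24 ± 1 °C under a 12 h photoperiod. Growth was read at 620 nm at 24, 48 and 72 h and reported as percent inhibition from mean absorbance with standard error.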

Fusarium proliferatum [5] = assay: Antimicrobial activity against Fusarium proliferatum at 3 uM after 48 hrs by microtiter assay; format: functional; summary of the method: as §3
Fusarium proliferatum [6] = assay: Antimicrobial activity against Fusarium proliferatum at 3 uM after 72 hrs by microtiter assay; format: functional; summary of the method: as §3
Aspergillus fumigatus = assay: Antimicrobial activity against Aspergillus fumigatus ATCC 90906; format: functional, organism-based
Cryptococcus neoformans = assay: Antimicrobial activity against Cryptococcus neoformans ATCC 90113; format: functional, organism-based
Fusarium proliferatum [7] = assay: Antimicrobial activity against Fusarium proliferatum at 0.3 uM after 48 hrs by microtiter assay; format: functional; summary of the method: as §3
Candida albicans = assay: Antimicrobial activity against Candida albicans ATCC 90028; format: functional, organism-based
[8] = system: Mycobacterium intracellulare; assay: Antimicrobial activity against Mycobacterium intracellular ATCC 23068; format: functional, organism-based
Leishmania donovani = assay: Antiparasitic activity against Leishmania donovani; format: functional, organism-based
[9] = system: Mycobacterium tuberculosis; assay: Antibacterial activity against Mycobacterium tuberculosis H37Rv at 16 ug/mL by micro plate alamar blue assay; format: functional
Summary of the method: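 M. tuberculosis H37Rv ATCC 27294 grown in BACTEC 12B medium; microplate Alamar blue assay (MABA). Primary screen at a single concentration of 16 µg/mL, read as percent inhibition.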

[10] = system: Mycobacterium tuberculosis; assay: Antibacterial activity against Mycobacterium tuberculosis H37Rv by micro plate alamar blue assay; format: functional
Fusarium oxysporum [11] = assay: Antimicrobial activity against Fusarium oxysporum at 0.3 uM after 48 hrs by microtiter assay; format: functional; summary of the method: as §3
Fusarium oxysporum [12] = assay: Antimicrobial activity against Fusarium oxysporum at 0.3 uM after 72 hrs by microtiter assay; format: functional; summary of the method: as §3
Fusarium solani [13] = assay: Antimicrobial activity against Fusarium solani at 0.3 uM after 48 hrs by microtiter assay; format: functional; summary of the method: as §3
Fusarium solani [14] = assay: Antimicrobial activity against Fusarium solani at 0.3 uM after 72 hrs by microtiter assay; format: functional; summary of the method: as §3
Fusarium oxysporum [15] = assay: Antimicrobial activity against Fusarium oxysporum at 3 uM after 48 hrs by microtiter assay; format: functional; summary of the method: as §3
Fusarium oxysporum [16] = assay: Antimicrobial activity against Fusarium oxysporum at 3 uM after 72 hrs by microtiter assay; format: functional; summary of the method: as §3
Fusarium solani [17] = assay: Antimicrobial activity against Fusarium solani at 3 uM after 48 hrs by microtiter assay; format: functional; summary of the method: as §3
Fusarium solani [18] = assay: Antimicrobial activity against Fusarium solani at 3 uM after 72 hrs by microtiter assay; format: functional; summary of the method: as §3
Fusarium oxysporum [19] = assay: Antimicrobial activity against Fusarium oxysporum at 30 uM after 48 hrs by microtiter assay; format: functional; summary of the method: as §3
Fusarium oxysporum [20] = assay: Antimicrobial activity against Fusarium oxysporum at 30 uM after 72 hrs by microtiter assay; format: functional; summary of the method: as §3
Fusarium solani [21] = assay: Antimicrobial activity against Fusarium solani at 30 uM after 48 hrs by microtiter assay; format: functional; summary of the method: as §3
Fusarium solani [22] = assay: Antimicrobial activity against Fusarium solani at 30 uM after 72 hrs by microtiter assay; format: functional; summary of the method: as §3
A549 = assay: Cytotoxicity against human A549 cells; format: functional; summary of the method: as §2
NCI-H322M = assay: Cytotoxicity against human NCI-H322M cells; format: functional; summary of the method: as §2
RPMI-8226 = assay: Cytotoxicity against human RPMI8226 cells; format: functional; summary of the method: as §2
COLO 205 = assay: Cytotoxicity against human COLO205 cells; format: functional; summary of the method: as §2
HCC 2998 = assay: Cytotoxicity against human HCC2998 cells; format: functional; summary of the method: as §2
HCT-15 = assay: Cytotoxicity against human HCT15 cells; format: functional; summary of the method: as §2
HT-29 = assay: Cytotoxicity against human HT29 cells; format: functional; summary of the method: as §2
KM12 = assay: Cytotoxicity against human KM12 cells; format: functional; summary of the method: as §2
SNB-75 = assay: Cytotoxicity against human SNB75 cells; format: functional; summary of the method: as §2
UACC-257 = assay: Cytotoxicity against human UACC257 cells; format: functional; summary of the method: as §2
Fusarium proliferatum [23] = assay: Antimicrobial activity against Fusarium proliferatum at 30 uM after 48 hrs by microtiter assay; format: functional; summary of the method: as §3
Fusarium proliferatum [24] = assay: Antimicrobial activity against Fusarium proliferatum at 30 uM after 72 hrs by microtiter assay; format: functional; summary of the method: as §3

C/C=C1\NC(=O)[C@H](Cc2ccccc2)NC(=O)[C@@H](C(C)C)NC(=O)[C@@H]([C@@H](C)CC)NC(=O)[C@H](NC(=O)[C@H](NC(=O)[C@H](CCCNCc2cccs2)NC(=O)[C@H]2CCCN2C(=O)[C@@H](NC(=O)[C@H](NC(=O)[C@H](NC(=O)[C@@H](NC(=O)CCCC(C)C)C(C)C)[C@H](C)O)C(C)C)C(C)C)[C@@H](C)CC)[C@@H](C)OC(=O)[C@H](C(C)C)NC1=O
Activity (Fusarium proliferatum [1]): Active
Activity (Fusarium solani [2]): Active
Activity (Fusarium oxysporum [3]): Active

C/C=C1\NC(=O)[C@H](Cc2ccccc2)NC(=O)[C@@H](C(C)C)NC(=O)[C@@H]([C@@H](C)CC)NC(=O)[C@H](NC(=O)[C@H](NC(=O)[C@H](CCCNCc2cccs2)NC(=O)[C@H]2CCCN2C(=O)[C@H](NC(=O)[C@@H](NC(=O)[C@@H](NC(=O)[C@H](NC(=O)CCCC(C)C)C(C)C)[C@@H](C)O)C(C)C)C(C)C)[C@@H](C)CC)[C@@H](C)OC(=O)[C@H](C(C)C)NC1=O
GI50 (SK-OV-3): 223 nM
TGI (SK-OV-3): 485 nM
GI50 (ACHN): 1320 nM
TGI (ACHN): 2370 nM
GI50 (PC-3): 228 nM
TGI (PC-3): 665 nM
GI50 (DU-145): 144 nM
TGI (DU-145): 292 nM
GI50 (T47D): 191 nM
TGI (T47D): 394 nM
GI50 (Hs-578T): 427 nM
TGI (Hs-578T): 2130 nM
inhibition at 0.3 µM (Fusarium proliferatum [4]): 0%
inhibition at 3 µM (Fusarium proliferatum [5]): 4.8%
inhibition at 3 µM (Fusarium proliferatum [6]): 0%
MFC (Aspergillus fumigatus): 20 µM (≈ 31.5 µg/mL)
MIC (Aspergillus fumigatus): 10 µM (≈ 15.7 µg/mL)
MFC (Cryptococcus neoformans): 10 µM (≈ 15.7 µg/mL)
MIC (Cryptococcus neoformans): 5 µM (≈ 7.87 µg/mL)
inhibition at 0.3 µM (Fusarium proliferatum [7]): 0%
MFC (Candida albicans): 20 µM (≈ 31.5 µg/mL)
MIC (Candida albicans): 10 µM (≈ 15.7 µg/mL)
MBC [8]: > 20 µM
MIC [8]: > 20 µM
IC90 (Leishmania donovani): 34 µg/mL (≈ 21.6 µM)
inhibition at 16 µg/mL [9]: 92%
MIC [10]: 15.5 µg/mL (≈ 9.85 µM)
inhibition at 0.3 µM (Fusarium oxysporum [11]): 0%
inhibition at 0.3 µM (Fusarium oxysporum [12]): 0%
inhibition at 0.3 µM (Fusarium solani [13]): 0%
inhibition at 0.3 µM (Fusarium solani [14]): 0%
inhibition at 3 µM (Fusarium oxysporum [15]): 13.7%
inhibition at 3 µM (Fusarium oxysporum [16]): 0%
inhibition at 3 µM (Fusarium solani [17]): 47%
inhibition at 3 µM (Fusarium solani [18]): 32.9%
inhibition at 30 µM (Fusarium oxysporum [19]): 98.8%
inhibition at 30 µM (Fusarium oxysporum [20]): 99.2%
inhibition at 30 µM (Fusarium solani [21]): 99%
inhibition at 30 µM (Fusarium solani [22]): 99.3%
GI50 (A549): 166 nM
GI50 (NCI-H322M): 167 nM
TGI (NCI-H322M): 304 nM
GI50 (RPMI-8226): 1270 nM
TGI (RPMI-8226): 2760 nM
GI50 (COLO 205): 243 nM
GI50 (HCC 2998): 255 nM
TGI (HCC 2998): 971 nM
GI50 (HCT-15): 416 nM
TGI (HCT-15): 1360 nM
GI50 (HT-29): 187 nM
GI50 (KM12): 1010 nM
TGI (KM12): 2190 nM
GI50 (SNB-75): 1010 nM
TGI (SNB-75): 2190 nM
GI50 (UACC-257): 1440 nM
TGI (UACC-257): 2820 nM
inhibition at 30 µM (Fusarium proliferatum [23]): 98.7%
inhibition at 30 µM (Fusarium proliferatum [24]): 99%

C/C=C1\NC(=O)[C@H](Cc2ccccc2)NC(=O)[C@@H](C(C)C)NC(=O)[C@@H]([C@@H](C)CC)NC(=O)[C@H](NC(=O)[C@H](NC(=O)[C@H](CCCN)NC(=O)[C@H]2CCCN2C(=O)[C@@H](NC(=O)[C@H](NC(=O)[C@H](NC(=O)[C@@H](NC(=O)CCCC(C)C)C(C)C)C(C)=O)C(C)C)C(C)C)[C@@H](C)CC)[C@@H](C)OC(=O)[C@H](C(C)C)NC1=O
Activity (Fusarium proliferatum [1]): Active
Activity (Fusarium solani [2]): Active
Activity (Fusarium oxysporum [3]): Active
